Screening results deposited in PubChem by The Scripps Research Institute Molecular Screening Center.
Compounds with a hit are over-represented: about 3.6% of the library has one in this group of screens.
PAFAH1B3 FP inh – inhibitors of human PAFAH1B3. inhibition, % at 3.39 µM. Q15102. 0.28% of 340,000 active. AID 492972. recombinant PAFAH1B3, FP-rhodamine probe, fluorescence polarization;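 active = inhibition above the screen-wide average of all tested compounds plus 3 SD, cut at about 25% in these data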;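 note: 0% = enzyme with DMSO only and 100% = wells lacking PAFAH1B3 protein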
IMP-1 inh – blocks Pseudomonas aeruginosa IMP-1 metallo-beta-lactamase; purified IMP-1, nitrocefin hydrolysis, epi-absorbance fluorescence; inhibition, % at 5.6 µM; 0.45% of 290,000 active; AID 1556;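 active = inhibition above the mean plus 3 SD of all compounds in the same screening run, cut at about 4.5% in these data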;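 note: 0% = IMP-1 with DMSO and 100% = DMSO wells lacking enzyme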
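System: purified IMP-1; amount: IMP-1 0.2 nM before substrate addition; compound: single dose, 5.6 µM; times: 25 °C, 15 min preincubation, 25 min reaction; signal: Epi-absorbance via hydrolysed-nitrocefin quenching of white-plate fluorescence, 480/530 nm, EDTA stop; benchmarks: DMSO with and without IMP-1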
PAFAH1B2 FP inh – blocks human PAF acetylhydrolase 1b catalytic subunit 2 | P68402 | recombinant PAFAH1B2, FP-rhodamine activity probe, fluorescence polarization | inhibition, % at 3.39 µM | 1.2% of 340,000 active;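 active = inhibition above the mean of all tested compounds plus 3 SD, cut at about 24% in these data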;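 note: 0% = enzyme with DMSO and 100% = wells lacking PAFAH1B2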
pPAFAH inh – pPAFAH (human) enzyme inhibition. inhibition, % at 3.39 µM. Q13093. recombinant pPAFAH, FP-rhodamine probe fluorescence polarization. 1.5% of 330,000 active;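 active = inhibition above the mean inhibition across the screen plus 3 SD, cut at about 25% in these data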;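 note: inhibitors block binding of the rhodamine activity-based probe so polarization drops; 0% = enzyme with DMSO and 100% = wells lacking pPAFAH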
Target sequence (Q13093 whole entry, looked up): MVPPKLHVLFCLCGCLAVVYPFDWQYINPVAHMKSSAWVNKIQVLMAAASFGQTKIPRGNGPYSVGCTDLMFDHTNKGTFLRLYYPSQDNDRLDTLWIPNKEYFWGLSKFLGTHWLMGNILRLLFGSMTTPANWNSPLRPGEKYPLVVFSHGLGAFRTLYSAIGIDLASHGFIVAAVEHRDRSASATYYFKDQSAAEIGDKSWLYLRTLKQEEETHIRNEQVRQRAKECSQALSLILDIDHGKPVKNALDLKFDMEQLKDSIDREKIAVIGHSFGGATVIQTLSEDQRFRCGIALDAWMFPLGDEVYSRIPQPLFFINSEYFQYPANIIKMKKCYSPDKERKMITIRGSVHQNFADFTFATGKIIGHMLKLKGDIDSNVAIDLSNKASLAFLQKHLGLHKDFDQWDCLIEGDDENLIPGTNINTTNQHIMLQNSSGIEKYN
VIM-2 inh – inhibitors of Pseudomonas aeruginosa VIM-2 metallo-beta-lactamase; inhibition, % at 5.6 µM; purified VIM-2, nitrocefin hydrolysis, epi-absorbance fluorescence; 0.89% of 290,000 active;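 active = inhibition above the mean of all tested compounds plus 3 SD, cutoff set per screening run, cut at about 7.5% in these data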;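 note: red hydrolysis product quenches plate fluorescence so inhibitors raise well fluorescence; 0% = enzyme with DMSO and 100% = DMSO without enzyme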
PAFAH2 FP inh – PAFAH2 (human) inhibition; 0.99% of 340,000 active; Q99487; inhibition, % at 3.39 µM; recombinant PAFAH2, FP-rhodamine activity probe, fluorescence polarization;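 active = inhibition above the mean over all tested compounds plus 3 SD, cut at about 30% in these data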;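 note: inhibitors block probe labeling of enzyme so polarization drops; 0% = enzyme with DMSO and 100% = wells lacking PAFAH2 protein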
An asterisk follows results filed as active; x = not tested or not shown.

SMILES	PAFAH1B3 FP inh	IMP-1 inh	PAFAH1B2 FP inh	pPAFAH inh	VIM-2 inh	PAFAH2 FP inh
C[C@@H]1CN(c2c(F)c(F)c3c(=O)c(C(=O)O)cn(C4CC4)c3c2F)C[C@H](C)N1	5	-3	0	x	1	-5
CCn1c(=O)c2sccc2n2c(CCCC(=O)N3CCN(c4ccccn4)CC3)nnc12	-1	0	-4	-1	8.8*	6
CCOC(OCC)c1cn(Cc2ccc(C(=O)c3ccccc3)cc2)nn1	8	-2	1	9	1	1
Oc1ccc(NC(=S)N=Nc2c(O)[nH]c3ccc(Br)cc23)cc1	19	-2	11	x	1	12
CCCCC(CC)c1nnc(NC(=O)c2cccs2)s1 (configuration not stated)	15	-2	27*	x	-4	7
COc1ccc(NC(=O)C(c2ccc(Cl)cc2)C(C)C)cn1 (configuration not stated)	2	-3	22	-1	-1	-3
COc1ccc(S(=O)(=O)N2CCN(C(=O)CCCN3C(=O)NC4(CCCC4)C3=O)CC2)cc1	6	x	-4	x	x	2
COc1ccc(NC(=O)COC(=O)/C=C/c2ccccc2[N+](=O)[O-])cc1OC	6	1	6	30*	-1	17
O=C(CCCCCNC(=O)N1CCn2c1nc1ccccc12)N[C@H](C(=O)O)c1ccccc1	10	-3	3	-2	-3	6
N#C/C(=C\c1coc2ccc(O)cc2c1=O)C(=O)Nc1nc2ccccc2s1	3	3	8	33*	1	29
Cc1ccc(N2CC(C)Cn3c2nc2c3c(=O)[nH]c(=O)n2C)cc1C (configuration not stated)	9	-2	0	2	8.7*	0
Cc1nc(N)nc(N(C)c2ccccc2)c1Br	5	x	5	x	x	-5
O=S(=O)(O)c1cc(O)c(N=Nc2ccc(O)cc2O)c2ccccc12	90*	x	87*	x	x	90*
Cc1cc2c(cc1S(=O)(=O)NCc1ccccc1)NC(=O)CO2	0	x	11	8	x	0
NC(=O)NC(Cc1ccccc1)C(=O)NNC(=O)COc1ccccc1Cl (configuration not stated)	9	x	3	4	x	7
Oc1cccc(NC(=S)N=Nc2c(O)[nH]c3ccc(Br)cc23)c1	16	-3	10	28*	-4	7
CCOc1ccccc1N=C1SCC(C)N1C(=O)C1CCN(c2ncnc3sc(C)c(C)c23)CC1 (configuration not stated)	7	x	5	x	x	3
Cc1noc(C)c1COc1ccccc1C(=O)NC(C)c1ccc(Cl)cc1 (configuration not stated)	9	x	32*	-4	x	0
Cc1ccc(C(=O)N/C(=C\c2ccco2)C(=O)NCCCn2ccnc2)cc1C	-1	9.7*	0	0	3	0
CC(C)Cn1c(=O)c2sccc2n2c(CCCC(=O)N3CCC(N4CCCCC4)CC3)nnc12	10	-2	-1	2	7.7*	0
O=C(NCC1CCCO1)c1cccc2c1C(=O)c1ccc(N3CCC(Cc4ccccc4)CC3)cc1S2(=O)=O (configuration not stated)	-1	x	-9	33*	x	-14
CCn1c(=O)c2sccc2n2c(CCCC(=O)NC3CCN(Cc4ccccc4)CC3)nnc12	4	-3	4	6	8.0*	2
CC(=O)N(Cc1cc2ccccc2[nH]c1=O)c1ccc(C)cc1	9	0	10	-3	1	0
O=C(Nc1ccccc1C(F)(F)F)c1cc(S(=O)(=O)N2CCC3(CC2)OCCO3)ccc1F	0	-3	24*	7	-2	6
CCC(c1ccc(O)c(O)c1)C(CC)c1ccc(O)c(O)c1 (configuration not stated)	-4	x	27*	x	x	-2
SMILES	PAFAH1B3 FP inh	IMP-1 inh	PAFAH1B2 FP inh	pPAFAH inh	VIM-2 inh	PAFAH2 FP inh
CC(C)=CCC/C(C)=C/CC/C(C)=C/COc1ccc2ccc(=O)oc2c1	5	x	9	6	x	-5
Fc1ccc(-n2cc(-c3ccccc3)c3c(=S)nc[nH]c32)cc1	2	-2	1	30*	-2	0
COc1ccc(N(CC(=O)NCCSCc2ccco2)S(=O)(=O)c2ccccc2)cc1Cl	2	-1	4	5	-1	13
CC(=O)Nc1ccccc1NC(=O)C/C(C)=N/NC(=O)C(=O)N1CCCCC1	5	-3	-1	2	-1	10
CC(C)N(C(=O)CSc1nnc(NC(=O)c2cccs2)s1)C(C)C	10	-3	8	3	10.0*	1
CCn1c(=NC(=O)c2ccc(N3C(=O)CCC3=O)cc2)sc2c(OC)ccc(OC)c21	-15	-1	-5	0	-1	-17
CC(C)CCn1c(=O)c2ccccc2n2c(CCC(=O)NC3CCN(Cc4ccccc4)CC3)nnc12	-2	-3	2	2	4	1
CCOC(=O)C1(CCOC)CCN(C/C=C/c2ccccc2OC)CC1	7	-1	3	-2	-2	2
COc1ccc(C(=O)COC(=O)/C=C/c2ccccc2[N+](=O)[O-])cc1	3	x	6	18	x	3
O=C(CN1C(=O)NC(CCc2ccccc2)C1=O)Nc1cccc(Br)c1 (configuration not stated)	5	x	11	0	x	-6
CCC(C)N(C(=O)Cn1nnc(-c2ccc(F)cc2)n1)C1CCS(=O)(=O)C1 (configuration not stated)	9	-2	2	-1	0	-4
Cc1ccc(CNS(=O)(=O)c2ccc3c(c2)NC(=O)CO3)cc1	10	-2	26*	3	-3	-9
COCCN(C(=O)c1ccc2c(c1)C(=O)N(c1ccccc1Cl)C2=O)c1c(N)n(CC(C)C)c(=O)[nH]c1=O	8	x	6	x	x	10
CC(C)OCCCn1c(=O)c2ccccc2n2c(CCC(=O)N3CCN(c4ccccn4)CC3)nnc12	8	-3	2	7	-1	0
N#C/C(=C\c1coc2ccccc2c1=O)C(N)=S	-8	-6	-5	-1	-5	-4
Cc1ccc(CNS(=O)(=O)c2cc3c(cc2C)NC(=O)CO3)cc1	-1	-3	6	-2	-3	-1
CSc1nnc(-c2ccco2)c(-c2ccco2)n1	7	-3	8	31*	-1	21
NC(=O)/C(=C/c1ccco1)C(N)=S	16	-1	10	26*	-1	7
O=C(Nc1ccc2ncccc2c1)c1ccccc1	6	-5	-7	1	-3	-10
CSC1SCC2C(=O)N(C)C(C(C)C)C(=O)OCC(NC(=O)c3cnc4ccccc4n3)C(=O)NC(C)C(=O)N(C)C1C(=O)N(C)C(C(C)C)C(=O)OCC(NC(=O)c1cnc3ccccc3n1)C(=O)NC(C)C(=O)N2C (configuration not stated)	6	x	5	x	x	2
COCCCn1c(SCC(=O)Nc2sc3c(c2C#N)CCCC3)nnc1-c1ccncc1	3	4	0	26*	1	11
CN(C)c1ccc(N=Cc2ccco2)cc1	6	-3	7	28*	-4	2
